# Bioassay records (PubChem BioAssay)
# M5 PAM – human M5 muscarinic receptor positive allosteric modulators, primary screen, CHO-K1 cells, Fluo-8 calcium fluorescence. Muscarinic acetylcholine receptor M5 (Homo sapiens), P08912. CHO-K1 hM5, ACh EC20 PAM; 0% = ACh EC20, 100% = ACh EC100. activation, % at 3 µM. 360,000 compounds, 0.3% hits;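 active = activation above the run cutoff, the mean activation of all test compounds plus 3 SD, cut at about 18% in these data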
# Target sequence (P08912 whole entry, looked up): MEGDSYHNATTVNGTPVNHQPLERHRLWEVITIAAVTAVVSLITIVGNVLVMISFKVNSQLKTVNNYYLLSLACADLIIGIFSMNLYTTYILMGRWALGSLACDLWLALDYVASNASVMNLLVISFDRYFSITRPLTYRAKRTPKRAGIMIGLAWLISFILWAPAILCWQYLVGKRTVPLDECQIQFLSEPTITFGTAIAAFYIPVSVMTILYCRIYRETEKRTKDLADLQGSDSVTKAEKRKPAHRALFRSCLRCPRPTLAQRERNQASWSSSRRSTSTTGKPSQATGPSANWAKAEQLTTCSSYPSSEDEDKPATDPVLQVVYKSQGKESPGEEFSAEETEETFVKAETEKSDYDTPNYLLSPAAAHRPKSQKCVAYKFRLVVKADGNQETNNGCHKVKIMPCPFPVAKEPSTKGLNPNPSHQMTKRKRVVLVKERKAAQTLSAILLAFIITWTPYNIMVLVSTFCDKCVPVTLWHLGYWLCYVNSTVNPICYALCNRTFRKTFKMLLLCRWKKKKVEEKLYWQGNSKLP
#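 system = human M5 receptor in CHO-K1 cells | compound = one concentration, 3 µM final (nominal) | schedule = Post-acetylcholine fluorescence recording 140 s | signal = Fluo-8 calcium dye fluorescence, kinetic read | benchmarks = low control EC20 acetylcholine (0%), high control EC100 acetylcholine (100%) | repeats = singlicate, one well per test compound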
# CHRM5 antagonist – human M5 muscarinic receptor antagonists, primary screen, CHO cells, Fluo-8 calcium fluorescence | AID 624040, 2012 | inhibition, % at 3 µM | CHO-hM5 cells, ACh EC80 | Muscarinic acetylcholine receptor M5 (Homo sapiens), P08912 | 360,000 compounds, 0.59% hits;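 active = inhibition above a per-plate cutoff, the mean of that plate's test compounds plus 3 SD, cut at about 27% in these data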
# CHRM4 PAM – human M4 muscarinic receptor positive allosteric modulators, primary screen, CHO-K1 cells, Fluo-8 calcium fluorescence | Muscarinic acetylcholine receptor M4 (Homo sapiens), P08173 | AID 624126, 2012 | CHO-K1 hM4/Gqi5, ACh EC20; 0% = ACh EC20, 100% = maximal ACh | activation, % at 3 µM | 360,000 compounds, 0.4% hits;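 active = activation above its plate's cutoff, the mean activation of sample wells plus 3 SD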
# CHRM4 antagonist – human M4 muscarinic receptor antagonists, primary screen, CHO cells, Fluo-8 calcium fluorescence; Muscarinic acetylcholine receptor M4 (Homo sapiens), P08173; CHO-hM4 cells, ACh EC80; inhibition, % at 3 µM; 360,000 compounds, 0.73% hits; AID 624125, 2012;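 active = inhibition above its plate's cutoff, the mean inhibition of sample wells plus 3 SD, cut at about 27% in these data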
# CHRM4 agonist – human M4 muscarinic receptor agonists, primary screen, CHO-K1 cells, Fluo-8 calcium fluorescence; Muscarinic acetylcholine receptor M4 (Homo sapiens), P08173; CHO-K1 hM4/Gqi5; vehicle 0%, full acetylcholine response 100%; activation, % at 3 µM; 360,000 compounds, 0.14% hits; AID 624127, 2012;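 active = activation above the run mean over all test wells plus 3 SD, cut at about 32% in these data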;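 note: peak over basal fluorescence ratio per well then scaled between controls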
# M5 ag – human M5 muscarinic receptor agonists, primary screen, CHO-K1 cells, Fluo-8 calcium fluorescence. Muscarinic acetylcholine receptor M5 (Homo sapiens), P08912. CHO-K1 hM5 cells; 0% DMSO wells, 100% maximal acetylcholine response. activation, % at 3 µM. 360,000 compounds, 0.19% hits. AID 624037, 2012;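 active = activation above the run's mean over test compounds plus 3 SD, cut at about 23% in these data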;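 note: signal is peak over basal fluorescence ratio across the kinetic read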
# Hits are given with their value; n = inactive. This is a sample that favours compounds with a hit; in the whole collection about 1.9% have one here.
SMILES,M5 PAM,CHRM5 antagonist,CHRM4 PAM,CHRM4 antagonist,CHRM4 agonist,M5 ag
COc1ccc(NC(=O)COC(=O)CC2CC3CCC2C3)c([N+](=O)[O-])c1 (stereo not drawn),n,n,21.1,n,n,n
COc1cc2c(cc1OC)-c1cc(OCCN3CCOCC3)nc(=O)n1CC2,25,n,n,n,n,n
COc1ccc(C(=O)N2CCN(c3nc(C4CC4)nc4sc(C)c(C)c34)CC2)cc1,n,n,20.3,n,n,n
CCOc1ccccc1Oc1c(C)oc2c(CN3CCN(CCO)CC3)c(O)ccc2c1=O,n,n,n,n,n,n
CCSc1nc(-c2ccco2)ccc1C#N,46,n,n,n,n,n
OC(CCN1CC2CCC(CC2)C1)(Cc1ccccc1)c1ccco1 (stereo not drawn),n,27,n,34,n,n
O=S(=O)(Nc1cc(Sc2ncn[nH]2)c(O)c2ccccc12)c1ccccc1,n,28.4,n,n,n,n
CCCCn1cnc2c(cnn2-c2ccc(F)cc2)c1=O,n,n,n,36.9,n,n
CN1CCCN(C(=O)c2cc(-c3cccc4ccccc34)nc3ccccc23)CC1,n,n,n,n,n,n
Cc1cc(C)c2nc(N(CCCN(C)C)C(=O)c3ccc4c(c3)OCCO4)sc2c1,n,n,29,n,n,n
O=C(CCN1C(=O)/C(=C/c2ccccc2F)SC1=S)NC1C=CS(=O)(=O)C1 (stereo not drawn),n,n,n,n,n,n
COc1ccc2cc1Oc1ccc(cc1)C[C@H]1c3cc(c(OC)cc3CCN1C)Oc1c(OC)c(OC)cc3c1[C@H](C2)N(C)CC3,n,n,n,78,n,n
CSc1ccc(CCNC(=O)CN2C(=O)c3cccnc3Oc3ccc(C)cc32)cc1,n,n,n,33,n,n
COc1cccc(C2NC(=O)CCC2[N+](=O)[O-])c1OC (stereo not drawn),n,n,n,n,n,n
CCOc1cc(C(=O)NCC(C)CN(C)C)cc(OCC)c1OCC (stereo not drawn),n,n,n,n,n,n
O=C(O)CCCn1ccc2cc(S(=O)(=O)N3CCCC3)ccc21,n,n,n,n,n,n
CC(C)c1ccc(CNc2ccc(N3CCOCC3)cc2)cc1,n,n,n,n,n,n
c1cc2c(cc1CN1CCN(C3CCCCCC3)CC1)OCO2,n,n,n,45.7,n,n
CCC(C)c1ccccc1NC(=O)COc1ccc(-n2cnnn2)cc1 (stereo not drawn),n,n,20,n,n,n
O=c1c2ccccc2nc2n1CCN2Cc1ccc(Cl)cc1,n,29,n,n,n,n
COc1ccc(N=Cc2oc3ccc4ccccc4c3c2O)cc1,n,n,n,n,n,47
Cc1cc(N2C(=O)C(O)=C(C(=O)c3cccs3)C2c2ccc(F)cc2)no1 (stereo not drawn),19,n,n,n,n,n
NS(=O)(=O)c1ccc(CCNC(=O)CCCCCn2c(=S)[nH]c3ccc(Br)cc3c2=O)cc1,n,27,n,n,n,n
COc1ccccc1CNC(=O)Cn1nc(C)c([N+](=O)[O-])c1C,n,n,n,n,n,n
Cc1nc2ccccc2nc(C)c1=NOCc1ccc(C#N)cc1,n,n,19.2,n,n,n
SMILES,M5 PAM,CHRM5 antagonist,CHRM4 PAM,CHRM4 antagonist,CHRM4 agonist,M5 ag
Nc1c(-c2ccccc2)c(CSc2nc3ccccc3[nH]2)nn1-c1ccc(C(=O)O)cc1,n,n,23.7,n,n,n
CC(SCC(=O)Nc1ccc(F)cc1)c1nc2ccccc2c(=O)[nH]1 (stereo not drawn),22,n,n,n,n,n
CCCc1nc(SCc2ccc(OCC)cc2)n[nH]1,n,n,n,n,n,n
O=C(O)C(Nc1nc(C(F)(F)F)nc2ccccc12)c1ccccc1 (stereo not drawn),n,n,n,n,n,n
CCOCCN1CCN(C2c3ccccc3CSc3ccccc32)CC1 (stereo not drawn),n,100,n,99,n,n
CC(C)CC(NC(=O)c1ccc(Cl)cc1Cl)C(=O)O (stereo not drawn),19,n,n,n,n,n
CCOC(=O)N1CCC(N2C(=O)c3ccc(C(=O)NCCOC)cc3C2=O)CC1,n,n,n,n,n,n
CCCCCC#CCN1CCN(C23CC4CC(CC(C4)C2)C3)CC1,n,n,n,30,n,n
Cc1cccc(C)c1NC(=O)C(c1ccc(C#N)cc1)n1c(=O)c(-c2cc3ccccc3[nH]2)nc2ccccc21 (stereo not drawn),n,n,n,n,n,n
Cc1ccc(S(=O)(=O)N2[C@@H](c3cccc(Cl)c3)C(C(=O)O)=CC[C@H]2c2ccc3c(c2)OCO3)cc1,n,n,n,n,n,n
O=C(NNc1ccc([N+](=O)[O-])cc1)c1ccccc1Cl,n,n,n,n,n,n
c1ccn2cc(C34CC5CC(CC(C5)C3)C4)nc2c1,n,n,n,60,n,n
COc1ccccc1CC(=O)NNS(=O)(=O)c1ccccc1[N+](=O)[O-],n,n,n,n,n,n
Clc1cccc(-c2ccc(-c3nc4ccccn4c3NCc3ccccc3)cc2)c1,n,n,n,29,n,n
O=C(c1ccc(S(=O)(=O)c2cccc(Cl)c2)c([N+](=O)[O-])c1)N1CCN(c2ccccn2)CC1,n,52,n,44,n,n
O=C(O)CSc1nc2ccccc2c(=O)[nH]1,24,n,n,n,n,n
CCC(C(=O)Nc1ccc(C(=O)N2CCCC2)cc1)c1ccccc1 (stereo not drawn),n,n,n,n,n,n
CSc1ccc(CN2CCN(C3CCCC3)C(CCO)C2)cc1 (stereo not drawn),n,n,n,57,n,n
COc1ccc(N=C2S/C(=C\c3ccc(OCC(=O)O)cc3)C(=O)N2CCc2c[nH]c3ccccc23)cc1,n,n,n,n,n,n
c1ccc(Sc2ccccc2CN2CCCC2)cc1,n,74.1,n,39.0,n,n
CC(=O)C1=C(c2ccccc2)NC(=S)NC1c1ccc(O)c(O)c1 (stereo not drawn),25.7,n,n,n,n,n
CCn1c(SCC(=O)Nc2ccc(N3CCOCC3)cc2)nnc1-c1ccco1,n,n,n,n,n,n
CCCCCCn1cc(CN2CC(N3CCN(Cc4ccccc4F)CC3)CS2(=O)=O)nn1 (stereo not drawn),n,n,n,n,n,n
CCN(CC)S(=O)(=O)c1ccc(-n2cnc3cc(C)c(C)cc32)nc1,n,n,n,n,n,n
CC(=O)c1cccc(NC(=O)C(C)OC(=O)Cc2c[nH]c3ccccc23)c1 (stereo not drawn),n,n,n,n,n,n
COc1ccc(Cl)cc1N1CC(c2nc3ccccc3[nH]2)CC1=O (stereo not drawn),n,n,n,n,n,n
c1ccc(Cn2c(-c3ccccc3)c[n+]3c2SCCC3)cc1,n,96,n,97,n,n
COCCCN1C(=O)N(c2ccc(F)cc2)C(=O)C1CC(=O)Nc1ccc(OC)cc1 (stereo not drawn),n,n,n,n,n,n
CCCCCCCCCn1c2c(c(=N)c3c1CCC3)CCC2,n,40,n,50,n,n
